The record followed here is paper PMC11842817 (Nature Communications, 2025).

The target of data set [1] is T1, SyoA (Amycolatopsis thermoflava, UniProt A0AAX7FLX8).
T1 sequence (A0AAX7FLX8 1-412): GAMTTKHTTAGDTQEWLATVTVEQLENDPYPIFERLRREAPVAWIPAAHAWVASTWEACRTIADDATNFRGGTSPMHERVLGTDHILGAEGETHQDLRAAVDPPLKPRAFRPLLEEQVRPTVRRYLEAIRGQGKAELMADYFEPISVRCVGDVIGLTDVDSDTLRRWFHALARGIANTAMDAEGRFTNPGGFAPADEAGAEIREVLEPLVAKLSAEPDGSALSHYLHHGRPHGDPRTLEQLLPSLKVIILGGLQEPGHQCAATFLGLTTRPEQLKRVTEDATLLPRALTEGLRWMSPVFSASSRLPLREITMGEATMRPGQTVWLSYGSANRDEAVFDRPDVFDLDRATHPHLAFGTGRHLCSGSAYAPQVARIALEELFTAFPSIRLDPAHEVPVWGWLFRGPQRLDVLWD
Nature of the data set: In vitro H2O2-driven. Format: biochemical, Amycolatopsis thermoflava N1165. The conditions noted are these: 1 µM SyoA; for concentration of demethylated aromatic product (individual replicates): 10 mM H2O2, 0.5 mM syringol; for concentration of demethylated aromatic product (individual replicates) / concentration of demethylated aromatic product (mean of 3 replicates): 0.5 mM syringaldehyde or 2 mM 4-methylsyringol, 30 °C, 60 min; for total turnover number (TTN): 10 mM H2O2, 60 min; for concentration of demethylated aromatic product (mean of 3 replicates): 50 mM Tris pH 7.5, 10 mM H2O2, 0.5 mM syringol. In short, it runs like this: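 SyoA expressed in E. coli BL21(DE3) and purified by Ni affinity then anion exchange. Enzyme at 1 µM in 50 mM Tris pH 7.5 with 0.5–2 mM test compound (from DMSO stock), preincubated 2 min at 30 °C. Started with 10 mM H2O2 and run 60 min at 30 °C, then quenched with catalase; triplicate. Products quantified by C18 HPLC (20–95% MeCN/0.1% TFA, 254 nm) against internal-standard calibration (20–500 µM), or by GC-MS after ethyl acetate extraction.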

The target in data set [2] is T1, SyoA. Nature of the data set: UV-Vis spin-state shift / substrate binding analysis. Details: species or system Amycolatopsis thermoflava N1165. The conditions noted are these: ligand titrated until Soret band stopped shifting. The essentials: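 SyoA at about 3 µM in 50 mM Tris pH 7.5 received test compound in 1 µL aliquots from 100 mM DMSO stock. Spectra recorded from 600–250 nm until no further shift. Spin-state change read from the Soret band (417 nm) or the Q-bands (568 and 535 nm).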

Data set [3] addresses T1, SyoA. Nature of the data set: Substrate binding affinity. Also noted: species or system Amycolatopsis thermoflava N1165. The conditions noted are these: 50 mM potassium phosphate pH 7.4, n = 3, hyperbolic fit. In short, it runs like this:
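SyoA at about 2–8 µM in 50 mM potassium phosphate pH 7.4 titrated with test compound from 1, 10 or 100 mM DMSO stocks (at most 10 µL per stock). Difference spectra recorded from 300–600 nm until no further shift. Peak-to-trough ΔA taken at 390−419, 500−419 or 500−570 nm depending on ligand, then fitted to a hyperbolic equation for KD; triplicate titrations.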

The test system of the next data set is SyoA/SyoB. The experiment in a line: In vitro NADH/O2-driven. Format: biochemical, Amycolatopsis thermoflava N1165. The conditions noted are these: ~320 μM NADH; for O-demethylation by reconstituted SyoA/SyoB monooxygenase system: 1 μM SyoA, 1 μM SyoB, 1 mM substrate, 30 °C. The essentials: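 Reconstituted system of 1 µM SyoA, 1 µM His-tagged SyoB and 100 µg/mL catalase in oxygenated 50 mM Tris pH 7.5 at 30 °C. Background NADH (about 320 µM) oxidation recorded first. Started with 1 mM test compound from DMSO stock; A340 (ε 6.22 mM−1 cm−1) monitored about 10 min, then about 1 h at room temperature for full NADH use. No-P450 controls included. Products analysed by HPLC.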

Data set [4] relates to SyoA mutants (SyoAEE, SyoAQT, SyoAET). The experiment in a line: In vitro H2O2-driven O-demethylation by I-helix mutants, HPLC. The class given is biochemical, Amycolatopsis thermoflava N1165. The conditions noted are these: mutation of Gln252 and/or Glu253. The essentials:
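SyoA I-helix mutants expressed in E. coli BL21(DE3) and purified by Ni affinity only. Enzyme at 1 µM in 50 mM Tris pH 7.5 with 0.5–2 mM test compound, preincubated 2 min at 30 °C. Started with 10 mM H2O2 and run 60 min at 30 °C, then catalase-quenched; triplicate. Products quantified by C18 HPLC at 254 nm with internal standard and product calibration curves.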

The test system is the same in data set [5]. The experiment in a line: UV-Vis substrate binding analysis of I-helix mutants. Also noted: species or system Amycolatopsis thermoflava N1165.
In data set [6] the test system is GcoA mutants (GcoAEE, GcoAQT, GcoAET). The experiment in a line: In vitro H2O2-driven O-demethylation by I-helix mutants, HPLC. The class given is biochemical, Amycolatopsis thermoflava. As to conditions: mutation of Gln248 and/or Glu249, 20 mM H2O2. The essentials:
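GcoA mutants carried N-terminal His6-TEV tags, were expressed in E. coli BL21(DE3) and purified by Ni affinity. Reactions used 1 µM enzyme in 50 mM Tris pH 7.5 with 0.5–2 mM test compound, preincubated 2 min at 30 °C. Started with 20 mM H2O2 and run 60 min at 30 °C, then catalase-quenched; triplicate. Products quantified by C18 HPLC at 254 nm against calibration curves.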

The test system of data set [7] is GcoA mutants (GcoAEE, GcoAQT, GcoAET) with GcoB. The experiment in a line: In vitro NADH/O2-driven. Format: biochemical, Amycolatopsis thermoflava. The essentials:
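GcoA mutants at 0.5 µM with 1 µM GcoB and 100 µg/mL catalase in oxygenated 50 mM Tris pH 7.5 at 30 °C. About 320 µM NADH added first to record background oxidation. Started with 1 mM test compound; A340 followed for about 10 min, then left about 1 h at room temperature. No-P450 controls included. Products analysed by C18 HPLC at 254 nm.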

Data set [8] concerns GcoA mutants (GcoAEE, GcoAQT, GcoAET). Nature of the data set: UV-Vis substrate binding analysis of I-helix mutants. Also noted: species or system Amycolatopsis thermoflava.

“And” between values parts separate entries of the source, which are not always exact repeats. Identical values can stand only once. “Also recorded” adds a separate entry of the source.

With `COc1cc(C=O)cc(O)c1O` [3a, 5-hydroxyvanillin], on SyoA [1], the “concentration of demethylated aromatic product (individual replicates)” value (“concentration … (individual replicates)” for short) is 332 µM and 314 µM and 279 µM.
As usually defined, the Kd is the free concentration of one partner at which half of the binding sites on the other are occupied at equilibrium, for simple one-to-one binding. A higher Kd goes with weaker binding. In the case of `COc1cccc(OC)c1O` [syringol], on SyoA [2], the “shift to the HS (high-spin) form using the Soret band” value is reported as ~ 70%. The compound further had a Kd on SyoA [3] of 16 ± 1 µM. Also, the “O-demethylation by reconstituted SyoA/SyoB monooxygenase system” value with SyoA/SyoB is recorded as “did not O-demethylate; also recorded: no O-demethylation”. The “NADH consumption in reaction containing SyoA, SyoB and substrate” value in the data set with SyoA/SyoB (monitored at 340 nm) is on record as “NADH was consumed”. At SyoA [1], the “total turnover number (TTN)” value worked out at 142 and the “concentration of demethylated aromatic product (mean of 3 replicates)” value stood at 142 ± 15 µM. Moreover, the substrate consumed at SyoA [1] (over 60 min, 10 mM H2O2) was ~ 65%. The “hydrogen peroxide driven O-demethylation by mutants compared to wild type” value in data set [4] is recorded as “loss of peroxygenase activity”. Moreover, the “substrate binding to mutants (UV-Vis)” value in data set [5] is recorded as “not drastically impacted by the mutations”.
`COc1cc(C)cc(O)c1O` [2a, 3-methoxy-5-methylbenzene-1,2-diol]: at SyoA [1], the “concentration … (individual replicates)” value is 802 µM and 822 µM and 762 µM.
For `COc1cc(C=O)cc(OC)c1O` [syringaldehyde], the Kd at SyoA [3] came to 341 ± 25 µM. For the same compound, in the data set on SyoA/SyoB, the “O-demethylation by reconstituted SyoA/SyoB monooxygenase system” value was “did not O-demethylate; also recorded: no O-demethylation”. Besides, on SyoA [1], the “total turnover number (TTN)” value was 308 and the “concentration of demethylated aromatic product (mean of 3 replicates)” value came to 308 ± 27 µM.
As to `COc1cccc(O)c1O` [1b, 3-methoxycatechol], the “concentration … (individual replicates)” value on SyoA [1] is 155 µM and 125 µM and 146 µM.
Take `COc1ccccc1O` [guaiacol]: the “hydrogen peroxide driven O-demethylation by mutants compared to wild type” value in data set [6] was “loss of peroxygenase activity”. For the same compound, the “monooxygenase activity compared to wild type” value was “significant reduction in the monooxygenase activity” in data set [7] (GcoAEE), “significant reduction in the monooxygenase activity” in [7] (GcoAET) and “complete loss in activity” in data set [7] (GcoAQT). In addition, in [8], the “substrate binding to mutants (UV-Vis)” value was “not drastically impacted by the mutations”.
